Legend:
[1] = target: Mitogen-activated protein kinase kinase kinase kinase 4 (Homo sapiens, UniProt O95819); assay: Inhibition of ZC1 Lys2 labeling site in human Huh-7 cell lysate at 1 uM by KiNativ Profiling analysis relative to control; format: subcellular
[2] = target: Serine/threonine-protein kinase SMG1 (Homo sapiens) (UniProt Q96Q15); assay: Inhibition of SMG1 ATP labeling site harbouring SYPYLFKGLEDLHLDER in human A-375 cells at 0.05 uM by KiNativ Profiling analysis relative to control; format: cell-based
[3] = target: Tyrosine-protein kinase ABL2 (Homo sapiens, UniProt P42684); assay: Inhibition of ARG ACT labeling site in human A-375 cells at 0.5 uM by KiNativ Profiling analysis relative to control; format: cell-based
In short: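 Intact A375 melanoma cells were treated with compound at 5 or 0.5 μM, then lysed. Lysate kinases were labeled with a lysine-reactive ATP or ADP-biotin probe (KiNativ). Inhibition is read as protection of each kinase labeling site from probe labeling.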

[4] = target: T1, Dual specificity mitogen-activated protein kinase kinase 3 (Homo sapiens) (UniProt P46734); assay: Inhibition of MAP2K3 Lys2 labeling site in human A-375 cells at 0.05 uM by KiNativ Profiling analysis relative to control; format: cell-based
T1 sequence (whole entry): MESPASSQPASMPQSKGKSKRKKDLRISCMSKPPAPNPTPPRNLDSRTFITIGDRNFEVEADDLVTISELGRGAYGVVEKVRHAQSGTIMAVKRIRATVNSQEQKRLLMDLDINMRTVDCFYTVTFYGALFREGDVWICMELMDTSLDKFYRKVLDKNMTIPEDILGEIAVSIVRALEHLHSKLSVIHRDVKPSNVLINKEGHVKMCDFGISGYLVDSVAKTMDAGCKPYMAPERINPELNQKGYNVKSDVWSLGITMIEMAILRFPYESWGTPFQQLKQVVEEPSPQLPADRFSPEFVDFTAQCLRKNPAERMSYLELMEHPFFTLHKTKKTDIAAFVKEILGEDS

[5] = target: Serine/threonine-protein kinase WNK2 (Homo sapiens) (UniProt Q9Y3S1); assay: Inhibition of Wnk2 ATP Loop labeling site in human A-375 cells at 0.05 uM by KiNativ Profiling analysis relative to control; format: cell-based
[6] = target: T2, Kinase suppressor of Ras 2 (Homo sapiens) (UniProt Q6VAB6); assay: Inhibition of KSR2 ACT labeling site in human A-375 cells at 0.05 uM by KiNativ Profiling analysis relative to control; format: cell-based
T2 sequence (whole entry): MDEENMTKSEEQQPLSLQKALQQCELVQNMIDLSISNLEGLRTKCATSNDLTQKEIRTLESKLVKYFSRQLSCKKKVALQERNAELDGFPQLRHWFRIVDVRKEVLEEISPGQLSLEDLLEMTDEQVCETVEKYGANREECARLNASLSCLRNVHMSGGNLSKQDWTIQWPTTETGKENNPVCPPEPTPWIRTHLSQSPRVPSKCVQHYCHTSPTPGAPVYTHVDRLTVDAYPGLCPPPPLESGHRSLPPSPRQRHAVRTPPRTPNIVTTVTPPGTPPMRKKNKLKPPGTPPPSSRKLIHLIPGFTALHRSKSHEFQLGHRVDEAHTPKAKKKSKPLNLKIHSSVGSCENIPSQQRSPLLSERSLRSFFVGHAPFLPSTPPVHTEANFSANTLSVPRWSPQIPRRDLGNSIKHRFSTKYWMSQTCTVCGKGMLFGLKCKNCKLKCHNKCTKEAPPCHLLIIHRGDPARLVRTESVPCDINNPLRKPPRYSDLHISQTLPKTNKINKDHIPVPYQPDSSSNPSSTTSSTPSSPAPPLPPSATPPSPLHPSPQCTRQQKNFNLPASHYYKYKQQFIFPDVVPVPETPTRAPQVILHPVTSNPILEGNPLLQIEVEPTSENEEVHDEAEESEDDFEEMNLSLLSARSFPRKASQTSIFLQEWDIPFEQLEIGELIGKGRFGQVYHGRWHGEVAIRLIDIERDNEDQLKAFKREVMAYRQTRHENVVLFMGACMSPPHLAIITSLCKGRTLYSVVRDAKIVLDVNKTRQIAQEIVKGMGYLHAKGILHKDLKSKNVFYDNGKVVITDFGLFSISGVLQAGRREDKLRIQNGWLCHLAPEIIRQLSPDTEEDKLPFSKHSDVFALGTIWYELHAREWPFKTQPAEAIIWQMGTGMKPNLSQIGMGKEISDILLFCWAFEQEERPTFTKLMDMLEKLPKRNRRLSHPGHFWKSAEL

[7] = target: Serine/threonine-protein kinase WNK1 (Homo sapiens) (UniProt Q9H4A3); assay: Inhibition of Wnk1 ACT labeling site in human A-375 cells at 5 uM by KiNativ Profiling analysis relative to control; format: cell-based
[8] = target: Serine/threonine-protein kinase 32C (Homo sapiens) (UniProt Q86UX6); assay: Inhibition of YANK3 Lys2 labeling site in human A-375 cells at 5 uM by KiNativ Profiling analysis relative to control; format: cell-based
[9] = target: Proto-oncogene tyrosine-protein kinase Src (Homo sapiens, UniProt P12931); assay: Inhibition of SRC (unknown origin) Lys1 labeling site by KiNativ Profiling analysis
[10] = target: Serine/threonine-protein kinase PLK1 (Homo sapiens) (UniProt P53350); assay: Inhibition of PLK1 Lys1 labeling site in human A-375 cells at 5 uM by KiNativ Profiling analysis relative to control; format: cell-based
[11] = target: T3, Serine/threonine-protein kinase TBK1 (Homo sapiens) (UniProt Q9UHD2); assay: Inhibition of TBK1 Lys1 labeling site in human A-375 cells at 0.05 uM by KiNativ Profiling analysis relative to control; format: cell-based
T3 sequence (whole entry): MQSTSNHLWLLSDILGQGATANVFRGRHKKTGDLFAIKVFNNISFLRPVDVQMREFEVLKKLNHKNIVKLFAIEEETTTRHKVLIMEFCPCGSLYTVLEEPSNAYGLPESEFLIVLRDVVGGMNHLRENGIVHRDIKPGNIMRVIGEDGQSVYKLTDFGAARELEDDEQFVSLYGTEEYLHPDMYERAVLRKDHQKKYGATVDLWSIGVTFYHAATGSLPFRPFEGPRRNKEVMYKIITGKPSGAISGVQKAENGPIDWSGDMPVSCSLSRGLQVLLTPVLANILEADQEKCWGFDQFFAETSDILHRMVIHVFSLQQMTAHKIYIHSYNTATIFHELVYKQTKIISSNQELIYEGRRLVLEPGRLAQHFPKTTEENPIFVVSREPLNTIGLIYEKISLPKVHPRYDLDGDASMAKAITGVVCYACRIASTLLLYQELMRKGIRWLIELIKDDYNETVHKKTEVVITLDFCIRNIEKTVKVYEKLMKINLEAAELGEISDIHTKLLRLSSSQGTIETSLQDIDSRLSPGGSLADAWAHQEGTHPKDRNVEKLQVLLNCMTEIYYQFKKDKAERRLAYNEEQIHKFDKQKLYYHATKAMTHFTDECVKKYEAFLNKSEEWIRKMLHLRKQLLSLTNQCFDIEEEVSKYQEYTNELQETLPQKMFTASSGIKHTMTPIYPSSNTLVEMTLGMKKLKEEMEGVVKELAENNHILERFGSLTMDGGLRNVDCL

Sequence of Tyrosine-protein kinase ABL2 (P42684 whole entry): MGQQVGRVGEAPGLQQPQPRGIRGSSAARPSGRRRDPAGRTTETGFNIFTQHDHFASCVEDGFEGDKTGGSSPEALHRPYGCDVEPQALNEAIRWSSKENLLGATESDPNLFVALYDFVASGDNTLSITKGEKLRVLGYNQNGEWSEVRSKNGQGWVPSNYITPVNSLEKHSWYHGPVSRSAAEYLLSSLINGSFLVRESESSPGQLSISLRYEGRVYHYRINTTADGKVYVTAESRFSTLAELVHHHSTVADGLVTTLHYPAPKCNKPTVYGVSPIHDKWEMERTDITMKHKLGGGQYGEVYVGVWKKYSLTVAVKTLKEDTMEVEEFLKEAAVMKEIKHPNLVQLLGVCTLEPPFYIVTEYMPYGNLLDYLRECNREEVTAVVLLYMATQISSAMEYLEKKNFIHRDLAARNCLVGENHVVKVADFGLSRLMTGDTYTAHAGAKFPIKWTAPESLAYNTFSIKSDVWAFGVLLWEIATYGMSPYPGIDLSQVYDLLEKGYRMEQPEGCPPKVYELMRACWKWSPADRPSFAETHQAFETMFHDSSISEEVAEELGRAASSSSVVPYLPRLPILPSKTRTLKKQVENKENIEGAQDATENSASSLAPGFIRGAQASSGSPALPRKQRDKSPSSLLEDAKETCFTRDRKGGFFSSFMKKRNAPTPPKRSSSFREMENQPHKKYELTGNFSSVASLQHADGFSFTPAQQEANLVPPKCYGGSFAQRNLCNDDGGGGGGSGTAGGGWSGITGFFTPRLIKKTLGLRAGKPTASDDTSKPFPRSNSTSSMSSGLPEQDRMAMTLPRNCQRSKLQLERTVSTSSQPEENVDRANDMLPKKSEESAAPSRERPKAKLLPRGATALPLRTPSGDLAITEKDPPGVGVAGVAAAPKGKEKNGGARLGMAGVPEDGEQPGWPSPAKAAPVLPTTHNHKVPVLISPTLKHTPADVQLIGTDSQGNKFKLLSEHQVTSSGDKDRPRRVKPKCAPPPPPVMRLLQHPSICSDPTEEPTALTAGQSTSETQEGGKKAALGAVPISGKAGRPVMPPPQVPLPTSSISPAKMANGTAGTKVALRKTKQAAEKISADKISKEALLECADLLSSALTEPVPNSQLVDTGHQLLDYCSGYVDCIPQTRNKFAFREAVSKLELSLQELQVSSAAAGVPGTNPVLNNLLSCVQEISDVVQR
Sequence of Serine/threonine-protein kinase SMG1 (Homo sapiens) (Q96Q15 whole entry): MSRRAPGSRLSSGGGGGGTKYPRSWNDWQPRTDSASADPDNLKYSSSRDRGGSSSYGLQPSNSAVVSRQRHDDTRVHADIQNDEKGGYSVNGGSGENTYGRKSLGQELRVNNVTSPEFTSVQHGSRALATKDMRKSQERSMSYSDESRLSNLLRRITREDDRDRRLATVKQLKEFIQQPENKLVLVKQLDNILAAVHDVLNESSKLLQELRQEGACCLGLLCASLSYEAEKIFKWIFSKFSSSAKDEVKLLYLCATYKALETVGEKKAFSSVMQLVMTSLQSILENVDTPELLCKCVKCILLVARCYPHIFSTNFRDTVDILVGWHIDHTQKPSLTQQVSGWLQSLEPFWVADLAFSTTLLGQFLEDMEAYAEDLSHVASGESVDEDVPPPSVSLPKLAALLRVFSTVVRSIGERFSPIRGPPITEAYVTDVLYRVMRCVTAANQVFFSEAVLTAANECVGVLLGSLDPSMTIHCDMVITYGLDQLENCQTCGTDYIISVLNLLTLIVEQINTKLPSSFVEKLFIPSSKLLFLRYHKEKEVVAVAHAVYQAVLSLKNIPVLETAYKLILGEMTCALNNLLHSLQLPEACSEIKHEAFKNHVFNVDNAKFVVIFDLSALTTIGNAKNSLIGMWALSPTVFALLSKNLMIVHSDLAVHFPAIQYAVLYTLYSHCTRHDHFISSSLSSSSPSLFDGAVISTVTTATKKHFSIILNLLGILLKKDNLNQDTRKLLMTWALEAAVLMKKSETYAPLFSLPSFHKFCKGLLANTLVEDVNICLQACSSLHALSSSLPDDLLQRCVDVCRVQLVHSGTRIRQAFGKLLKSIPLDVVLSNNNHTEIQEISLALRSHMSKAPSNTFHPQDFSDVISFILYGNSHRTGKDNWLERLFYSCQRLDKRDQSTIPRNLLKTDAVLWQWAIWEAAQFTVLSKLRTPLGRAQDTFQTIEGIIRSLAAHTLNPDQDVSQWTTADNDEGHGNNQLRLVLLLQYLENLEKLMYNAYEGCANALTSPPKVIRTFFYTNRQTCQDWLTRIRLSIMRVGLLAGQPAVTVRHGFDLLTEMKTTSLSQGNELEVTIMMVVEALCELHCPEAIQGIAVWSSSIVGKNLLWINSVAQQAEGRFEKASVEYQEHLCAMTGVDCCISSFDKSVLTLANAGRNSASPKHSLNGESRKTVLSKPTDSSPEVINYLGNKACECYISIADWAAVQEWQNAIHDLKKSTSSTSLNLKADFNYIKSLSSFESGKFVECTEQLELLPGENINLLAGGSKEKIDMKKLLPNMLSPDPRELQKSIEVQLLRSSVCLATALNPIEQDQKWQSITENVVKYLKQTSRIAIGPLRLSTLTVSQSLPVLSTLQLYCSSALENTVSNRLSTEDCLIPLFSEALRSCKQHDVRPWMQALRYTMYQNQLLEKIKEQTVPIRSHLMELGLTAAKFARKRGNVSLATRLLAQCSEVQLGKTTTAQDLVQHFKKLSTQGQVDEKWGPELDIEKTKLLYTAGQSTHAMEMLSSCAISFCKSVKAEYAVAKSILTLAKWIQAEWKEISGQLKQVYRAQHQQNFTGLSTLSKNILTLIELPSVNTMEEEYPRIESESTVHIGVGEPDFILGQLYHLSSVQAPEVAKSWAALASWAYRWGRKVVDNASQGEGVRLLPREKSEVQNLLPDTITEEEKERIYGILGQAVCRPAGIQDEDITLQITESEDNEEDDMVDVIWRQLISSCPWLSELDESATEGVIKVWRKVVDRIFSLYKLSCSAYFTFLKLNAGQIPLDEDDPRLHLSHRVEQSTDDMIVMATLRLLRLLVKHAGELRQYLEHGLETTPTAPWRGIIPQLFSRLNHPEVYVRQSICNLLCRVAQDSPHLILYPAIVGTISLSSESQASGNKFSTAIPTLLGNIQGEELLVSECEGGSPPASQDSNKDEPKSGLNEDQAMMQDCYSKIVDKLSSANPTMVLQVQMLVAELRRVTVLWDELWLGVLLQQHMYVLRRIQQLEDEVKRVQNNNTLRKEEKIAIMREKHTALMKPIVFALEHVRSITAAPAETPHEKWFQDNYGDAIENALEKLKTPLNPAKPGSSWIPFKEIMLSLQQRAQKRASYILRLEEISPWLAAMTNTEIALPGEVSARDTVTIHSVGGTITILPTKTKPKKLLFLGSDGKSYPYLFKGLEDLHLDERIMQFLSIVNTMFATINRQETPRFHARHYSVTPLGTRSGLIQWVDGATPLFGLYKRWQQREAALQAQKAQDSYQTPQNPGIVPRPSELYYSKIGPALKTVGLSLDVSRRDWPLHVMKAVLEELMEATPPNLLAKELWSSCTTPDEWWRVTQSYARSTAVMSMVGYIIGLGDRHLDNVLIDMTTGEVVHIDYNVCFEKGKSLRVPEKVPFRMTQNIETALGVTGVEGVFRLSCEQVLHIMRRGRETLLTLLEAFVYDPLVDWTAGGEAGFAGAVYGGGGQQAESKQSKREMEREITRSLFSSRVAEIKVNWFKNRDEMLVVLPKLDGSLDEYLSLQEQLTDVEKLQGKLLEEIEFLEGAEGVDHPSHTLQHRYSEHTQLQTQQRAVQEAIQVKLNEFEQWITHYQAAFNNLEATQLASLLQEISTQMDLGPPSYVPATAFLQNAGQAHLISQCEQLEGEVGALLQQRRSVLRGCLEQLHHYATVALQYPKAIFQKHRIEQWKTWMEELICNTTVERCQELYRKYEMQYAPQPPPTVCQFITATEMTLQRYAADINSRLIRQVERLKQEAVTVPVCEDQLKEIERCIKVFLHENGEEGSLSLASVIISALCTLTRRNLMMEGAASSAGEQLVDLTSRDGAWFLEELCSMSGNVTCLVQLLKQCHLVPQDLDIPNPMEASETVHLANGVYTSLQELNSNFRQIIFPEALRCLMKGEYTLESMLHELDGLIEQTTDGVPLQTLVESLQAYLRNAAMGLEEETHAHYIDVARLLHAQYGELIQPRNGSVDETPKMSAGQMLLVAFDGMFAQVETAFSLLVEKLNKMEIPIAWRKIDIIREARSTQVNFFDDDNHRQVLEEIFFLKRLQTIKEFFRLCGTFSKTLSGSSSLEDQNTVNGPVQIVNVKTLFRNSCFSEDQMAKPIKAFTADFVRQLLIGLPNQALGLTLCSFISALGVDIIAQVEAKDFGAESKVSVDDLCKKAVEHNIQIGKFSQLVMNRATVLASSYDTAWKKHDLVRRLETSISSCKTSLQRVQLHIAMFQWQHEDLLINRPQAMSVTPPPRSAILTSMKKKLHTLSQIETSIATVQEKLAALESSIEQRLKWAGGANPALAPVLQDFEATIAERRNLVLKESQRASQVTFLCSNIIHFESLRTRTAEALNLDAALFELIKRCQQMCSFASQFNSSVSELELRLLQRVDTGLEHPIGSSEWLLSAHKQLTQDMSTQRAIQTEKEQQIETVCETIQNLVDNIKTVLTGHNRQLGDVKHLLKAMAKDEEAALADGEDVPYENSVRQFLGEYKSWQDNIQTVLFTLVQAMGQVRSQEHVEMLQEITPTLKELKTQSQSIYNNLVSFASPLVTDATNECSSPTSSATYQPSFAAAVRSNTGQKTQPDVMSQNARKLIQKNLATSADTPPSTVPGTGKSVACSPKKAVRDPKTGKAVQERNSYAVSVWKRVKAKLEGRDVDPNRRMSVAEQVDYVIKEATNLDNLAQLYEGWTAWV

CNc1cc(Oc2cc(C(=O)Nc3cc(N4CCN(C)CC4)cc(C(F)(F)F)c3)ccc2C)ncn1
inhibition [1]: 2.7%

CCN1CCN(Cc2ccc(NC(=O)c3ccc(C)c(Oc4ccnc5[nH]ccc45)c3)cc2C(F)(F)F)CC1
inhibition [2]: 15.6%
inhibition [3]: > 95%
inhibition [4]: 12.6%
inhibition [5]: 2.4%
inhibition [6]: 37%
inhibition [7]: 14.4%
inhibition [8]: 16.2%
IC50 [9]: 0.113 µM
inhibition [10]: -7.3%
inhibition [11]: 16.7%

CNc1cc(Oc2cc(C(=O)Nc3cc(-n4cnc(C)c4)cc(C(F)(F)F)c3)ccc2C)ncn1
inhibition [1]: 24.1%

CCN1CCN(Cc2ccc(NC(=O)c3ccc(C)c(/C=C/c4cnc5[nH]ccc5c4OC)c3)cc2C(F)(F)F)CC1
inhibition [2]: 31.7%
inhibition [3]: > 98%
inhibition [4]: 2.6%
inhibition [5]: 5%
inhibition [6]: 8.6%
inhibition [7]: -4.5%
inhibition [8]: 12.7%
IC50 [9]: 0.204 µM
inhibition [10]: 5.7%
inhibition [11]: 33.4%
